Test results reported in ChEMBL document CHEMBL4196180, “Semisynthesis of ω-Hydroxyalkylcarbonate Derivatives of Hydroxytyrosol as Antitrypanosome Agents” (J Nat Prod, 2018).

Columns and labels:
[1] = test system: Trypanosoma brucei brucei; experiment: Potency index, ratio of hydroxytyrosol IC50 to compound IC50 for Trypanosoma brucei brucei 427 […]; format: functional
How it was run: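 Activity gain calculated as IC50 of hydroxytyrosol against bloodstream-form T. brucei divided by IC50 of the derivative. Both come from the 72 h alamarBlue assay.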

[2] = Selectivity index, ratio of IC50 for MRC5 cells to IC50 for Trypanosoma brucei brucei 427 […]; format: toxicity, cell-based; settings: read-out: Ratio IC50
[3] = test system: Trypanosoma brucei brucei; experiment: Anti-parasitic activity against Trypanosoma brucei brucei 427 infected in human MRC5 cells assessed as reduction in parasite proliferation after 72 hrs by Alamar blue assay; format: functional, organism-based; settings: Trypanosoma brucei, 427, 72 h; in the assay text read “bloodstream forms” for “infected in human MRC5 cells”
How it was run: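 Bloodstream-form T. brucei brucei single-marker S427 (S16), grown in HMI-9 with 10% hiFBS at 37 °C, 5% CO2. Parasites seeded at 1 × 10^4 BSF/mL with increasing compound concentrations for 72 h at 37 °C, 5% CO2. Proliferation read by alamarBlue fluorescence (ex 550/em 590 nm); IC50 = 50% inhibition of parasite growth.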

MRC5 = experiment: Cytotoxicity against human MRC5 cells assessed as inhibition of cell growth after 72 hrs by MTT assay; format: cell-based; settings: MRC5, 72 h
How it was run: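 MRC-5 lung fibroblasts kept in low-glucose DMEM with 10% hiFBS and penicillin/streptomycin at 37 °C, 5% CO2, 100% humidity. Cells trypsinized (0.25%), seeded at 5000 cells/well with increasing compound concentrations, incubated 72 h at 37 °C. MTT colorimetric read-out; IC50 = concentration inhibiting growth 50% vs untreated cells.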

[4] = test system: Trypanosoma brucei brucei; experiment: Anti-parasitic activity against Trypanosoma brucei brucei 427 bloodstream forms assessed as reduction in parasite proliferation after 72 hrs by Alamar blue assay; settings: Trypanosoma brucei, 427, 72 h

Structure (SMILES) | Ratio IC50 [1] | selectivity ratio [2] | IC50 [3] | IC50 (MRC5) | IC50 [4]
CCCCCCOC(=O)OCCc1ccc(O)c(O)c1 | 263.9 | 62 | 0.2 µM | 11.2 µM | 
CCCCCCCCOC(=O)OCCc1ccc(O)c(O)c1 | 89.6 | 72 |  | 37.9 µM | 0.5 µM
O=C(OCCO)OCCc1ccc(O)c(O)c1 | 7.4 |  | 6.4 µM |  | 
O=C(OCCCCCCCCO)OCCc1ccc(OCc2ccccc2)c(OCc2ccccc2)c1 | 8.3 |  |  |  | 5.7 µM
CCCCCCCCCCCCCCCCOC(=O)OCCc1ccc(O)c(O)c1 | 7.7 |  | 6.2 µM |  | 
O=C(OCCCCCCOC(=O)OCCc1ccc(O)c(O)c1)OCCc1ccc(O)c(O)c1 | 22.6 | > 24 | 2.1 µM | > 50 µM | 
O=C(OCCCCOC(=O)OCCc1ccc(OCc2ccccc2)c(OCc2ccccc2)c1)OCCc1ccc(OCc2ccccc2)c(OCc2ccccc2)c1 |  |  | > 10 µM |  | 
O=C(OCCCCOC(=O)OCCc1ccc(O)c(O)c1)OCCc1ccc(O)c(O)c1 | 12 | > 13 | 4 µM | > 50 µM | 
O=C(OCCCCCCO)OCCc1ccc(OCc2ccccc2)c(OCc2ccccc2)c1 | 11.6 | > 12 | 4.1 µM | > 50 µM | 
O=C(OCCCCCCCCOC(=O)OCCc1ccc(O)c(O)c1)OCCc1ccc(O)c(O)c1 | 47.5 | > 50 | 1 µM | > 50 µM | 
O=C(OCCc1ccc(O)c(O)c1)OCCc1ccc(O)c(O)c1 | 37.1 | > 39 | 1.3 µM | > 50 µM | 
O=C(OCCO)OCCc1ccc(OCc2ccccc2)c(OCc2ccccc2)c1 | 5 |  | 9.4 µM |  | 
O=C(OCCCCCCCCOC(=O)OCCc1ccc(OCc2ccccc2)c(OCc2ccccc2)c1)OCCc1ccc(OCc2ccccc2)c(OCc2ccccc2)c1 | 7.7 |  | 6.2 µM |  | 
CCOC(=O)OCCc1ccc(O)c(O)c1 | 33.7 | 25 | 1.4 µM | 34.5 µM | 
O=C(OCCOC(=O)OCCc1ccc(O)c(O)c1)OCCc1ccc(O)c(O)c1 | 12.6 | > 13 | 3.8 µM | > 50 µM | 
CCCCCCCCCCCCOC(=O)OCCc1ccc(OCc2ccccc2)c(OCc2ccccc2)c1 |  |  | > 10 µM |  | 
CCCCOC(=O)OCCc1ccc(O)c(O)c1 | 6.6 |  | 7.2 µM |  | 
O=C(OCCCCCCO)OCCc1ccc(O)c(O)c1 | 11.6 | > 12 | 4.1 µM | > 50 µM | 
O=C(OCCCCCCOC(=O)OCCc1ccc(OCc2ccccc2)c(OCc2ccccc2)c1)OCCc1ccc(OCc2ccccc2)c(OCc2ccccc2)c1 | 5.9 |  | 8.1 µM |  | 
CCCCCCCCCCCCCCOC(=O)OCCc1ccc(O)c(O)c1 | 33.2 | 6 | 1.4 µM | 9.1 µM | 
O=C(OCCc1ccc(OCc2ccccc2)c(OCc2ccccc2)c1)OCCc1ccc(OCc2ccccc2)c(OCc2ccccc2)c1 |  |  | > 10 µM |  | 
O=C(OCCCCO)OCCc1ccc(OCc2ccccc2)c(OCc2ccccc2)c1 |  |  | > 10 µM |  | 
O=C(OCCCCCCCCO)OCCc1ccc(O)c(O)c1 | 32.8 | > 35 |  | > 50 µM | 1.5 µM
O=C(OCCOC(=O)OCCc1ccc(OCc2ccccc2)c(OCc2ccccc2)c1)OCCc1ccc(OCc2ccccc2)c(OCc2ccccc2)c1 | 8.4 |  |  |  | 5.7 µM
CCCCCCCCCCCCOC(=O)OCCc1ccc(O)c(O)c1 | 44.4 | 12 | 1.1 µM | 12.4 µM | 
O=C(OCCCCO)OCCc1ccc(O)c(O)c1 |  |  | > 10 µM |  | 
CCCCCCOC(=O)OCCc1ccc(OCc2ccccc2)c(OCc2ccccc2)c1 |  |  | > 10 µM |  | 
